MrgX1 ag – agonists of human MrgX1 receptor; Q96LB2; MrgX1-HEK293 cells, Fluo-4 calcium fluorescence, agonist mode; hits give high values; B-score at 10 µM; hit rate 0.44% among 310,000; AID 588627;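 active = calcium response B-score plate-corrected fluorescence ratio at least 3 library SD, with starting fluorescence B-score inside 5 SD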
Target sequence (Q96LB2 whole entry, looked up): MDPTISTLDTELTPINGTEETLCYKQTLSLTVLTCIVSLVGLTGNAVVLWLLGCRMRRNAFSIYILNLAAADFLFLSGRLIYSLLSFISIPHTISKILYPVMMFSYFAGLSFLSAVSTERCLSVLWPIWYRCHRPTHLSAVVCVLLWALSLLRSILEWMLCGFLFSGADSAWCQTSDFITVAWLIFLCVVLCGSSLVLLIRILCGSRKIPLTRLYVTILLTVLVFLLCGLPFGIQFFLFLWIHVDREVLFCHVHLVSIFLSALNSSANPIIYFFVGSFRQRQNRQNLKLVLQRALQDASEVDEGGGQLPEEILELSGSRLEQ
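Material – MrgX1-expressing HEK293 cells · Input – 15,000 cells seeded per well · Dosing – compound as first of three additions · Times – overnight seeding, then 1 h dark dye loading · Measured by – kinetic Fluo-4 NW fluorescence of intracellular calcium · Read-out – B-scored fluorescence response ratio · Benchmarks – positive and negative control wells on each plate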
MrgX1 antag – antagonists of human MrgX1 receptor; hit rate 1.3% among 310,000; MRGX1-HEK293 calcium flux, Fluo-4, BAM8-22 antagonism; hits give low values; B-score at 10 µM; Q96LB2;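 active = calcium-response B-score plate-corrected more than 3 library SD below zero, starting fluorescence within 5 deviations, no agonist response on first addition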;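 also: peak minus trough fluorescence over baseline after final BAM8-22 challenge near maximal dose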
RGS4 pot – potentiators or activators of RGS4; HEK293 M3R/inducible RGS4, carbachol calcium flux Fluo4; hits give low values; B-score at 10 µM; hit rate 0.92% among 310,000;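 active = B-score of the integrated calcium signal more than 4 SD below the library mean, with starting fluorescence not abnormally high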;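 also: negative B-score means reduced calcium response which marks RGS4 activation or potentiation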
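Detection: kinetic calcium fluorescence imaging with Fluo4-AM dye, 2 µM / Material: HEK293 cells with stable M3R and inducible RGS4 / Schedule: recording 10 s baseline at 1 Hz, 100 s post-agonist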
RGS4 inh – human RGS4 inhibition; P49798; HEK293 M3R/RGS4 inducible, Fluo-4 calcium flux; hits give high values; triggered by carbachol at its EC20; B-score at 10 µM; hit rate 0.45% among 310,000; AID 463165;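 active = B-score, a plate-corrected calcium signal, over three deviations above library mean, with baseline fluorescence within five deviations of library mean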;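 also: RGS4 expression induced by doxycycline in cells with stable M3 receptor; B-score is computed from the integrated fluorescence ratio over baseline after carbachol; higher B-score means a larger calcium signal and so more RGS4 inhibition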
Target sequence (P49798 whole entry, looked up): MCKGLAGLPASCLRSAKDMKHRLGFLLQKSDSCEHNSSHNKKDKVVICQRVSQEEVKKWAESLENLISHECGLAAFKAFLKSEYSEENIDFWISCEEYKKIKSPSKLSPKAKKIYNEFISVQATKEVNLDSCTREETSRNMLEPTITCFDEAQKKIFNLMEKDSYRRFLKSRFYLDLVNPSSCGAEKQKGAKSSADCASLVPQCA
MrgX1 allo act – human MrgX1 positive allosteric modulation, primary screen; Q96LB2; AID 588675; MrgX1-HEK293, Fluo-4 calcium flux, FDSS; hits give high values; B-score at 10 µM; hit rate 0.63% among 310,000;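 active = plate-corrected calcium response at least 3 library SD above typical, normal starting fluorescence, not activating the receptor alone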;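 also: compound read alongside a low EC10 to EC30 dose of BAM8-22 agonist; peak minus trough fluorescence over baseline measured at the second addition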
MrgX1 antag conf – human MrgX1 receptor antagonism, re-confirmation screen; shares compounds with MrgX1 antag; MrgX1-HEK293, BAM8-22 calcium flux, Fluo-4; hits give low values; remaining BAM8-22 calcium response % of control (hits give low values), % at 10 µM; hit rate 19% among 2,300;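 active = remaining agonist calcium response no higher than 100% minus 3 SD of agonist-only control wells, with starting fluorescence near control levels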;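 also: agonist BAM8-22 given at a near maximal EC90 to ECmax level; peak minus minimum fluorescence divided by baseline after agonist addition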
HEK293 Ca flux – activity in parental HEK293 cells lacking MrgX1; fluorescence ratio F(max-min)/F0 at 10 µM; hit rate 2% among 4,000; shares compounds with MrgX1 antag; Fluo-4 calcium fluorescence, FDSS;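 active = duplicate-averaged calcium fluorescence ratio at least three times the standard deviation of buffer wells, a nonspecific response in parental cells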
HEK293 Ca counter – activity in parental HEK293 cells without MrgX1. shares compounds with MrgX1 antag. parental HEK293 calcium flux, Fluo-4 fluorescence ratio; hits give high values. fluorescence ratio F(max-min)/F0 at 10 µM. hit rate 0.4% among 4,000. AID 624114;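 active = calcium fluorescence ratio, averaged over duplicates, at least 3 SD of the buffer-well ratio, meaning a nonspecific response in receptor-free cells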;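 also: untransfected parental HEK293 lacking MrgX1 used as counterscreen for MrgX1 allosteric activators; fluorescence change taken during the second addition on a kinetic imager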
HEK293 Ca cntr2 – activity in parental HEK293 cells lacking MrgX1 receptor | fluorescence ratio F(max-min)/F0 at 10 µM | Fluo-4 calcium fluorescence (FDSS); hits give high values | AID 624115 | shares compounds with MrgX1 antag | hit rate 8.7% among 4,000;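 active = calcium fluorescence ratio at least three times the spread of buffer wells, meaning a non-specific response in parental cells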
* = called active by the depositor; i = inactive; / = no result shown; ! = not confirmed by another sample. Compounds with a hit are over-represented: about 3.5% of the library has one in this group of screens.

SMILES	MrgX1 ag	MrgX1 antag	RGS4 pot	RGS4 inh	MrgX1 allo act	MrgX1 antag conf	HEK293 Ca flux	HEK293 Ca counter	HEK293 Ca cntr2
COc1cc(NC(=O)COc2cc(O)c3c(c2)OC(C)(C)CC3=O)cc(OC)c1OC	i	-5*	i	i	i	51%*	i	i	i
Cc1cc(Cl)ccc1NC(=S)NCc1ccc(F)cc1	i	i	i	i	i	/	/	/	/
COC(=O)c1c(N)sc(C(C)=O)c1C	i	-8.4*	i	i	i	i	i	i	i
Cc1cc(C(=O)CSc2nc3ccccc3[nH]2)c(C)n1CC1CCCO1 (configuration not stated)	i	-8.1*	i	i	i	9.7%*	i	i	i
Cc1cccc(NS(=O)(=O)c2ccc(C)c(C(=O)OCC(=O)Nc3cc(C)on3)c2)c1	i	i	i	i	i	/	/	/	/
Oc1ccccc1-c1nnc(SCCN2CCOCC2)n1Cc1ccccc1	i	-6.8*	i	i	i	i	i	i	i
COC(=O)c1ccc(NCN2C(=O)C3C4CCC(C4)C3C2=O)cc1 (configuration not stated)	i	-5.6*	i	i	i	i	i	i	i
CSc1ccccc1NC(=O)CCn1c(=O)sc2ccccc21	i	-6.3*	i	i	i	i	i	i	i
CC1=C(C(N)=O)C(c2ccc(Cl)cc2)n2nc(CCCO)nc2N1 (configuration not stated)	i	i	i	i	i	/	/	/	/
O=c1[nH]c(C(F)(F)F)nc2c1nnn2Cc1ccccc1F	i	-5.2*	i	i	i	i	i	i	i
COC(=O)C(Cc1c[nH]c2ccccc12)N1CCS(=O)(=O)CC1 (configuration not stated)	i	-5.7*	i	i	i	i	i	i	i
Cc1ccc(C(NC(=O)N2CCOCC2)C(Cl)(Cl)Cl)cc1F (configuration not stated)	i	-5.3*	i	i	i	81%*	i	i	i
CC(=O)NCCC(=O)Nc1ccc(C)c(F)c1	i	i	i	i	i	/	/	/	/
OCCOCCN1CCN(C2=Nc3ccccc3Sc3ccccc32)CC1	i	i	i	i	i	/	/	/	/
O=C(Nc1ccc(C(=O)N2CCOCC2)cc1)c1cccs1	i	-7*	i	i	i	75%*	i	i	i
CCNc1nc(SCc2ccccc2)nc(N2CCOCC2)n1	i	i	/	/	i	/	/	/	/
Cc1cccc(CSCc2ccc(C(=O)O)o2)c1	i	i	i	i	i	/	/	/	/
COc1ccc(CN(C)C(=O)Cc2ccc(OC)c(S(=O)(=O)N3CCOCC3)c2)cc1	i	i	i	i	i	/	/	/	/
CC(=O)Nc1ccc(N2CCN(c3ccc(C(F)(F)F)cn3)CC2)nc1	i	i	i	i	i	/	/	/	/
O=C(Cn1ncc2c([nH]c3ccccc32)c1=O)N1CCN(c2ccccn2)CC1	i	i	i	i	i	/	/	/	/
O=C(CSc1nnc(CNC(=O)c2ccc(F)cc2)o1)NCc1ccc2c(c1)OCO2	i	-7.6*	i	i	i	i	i	i	i
COc1cc2c(cc1OC)CN(C(=O)CN1C(=O)c3ccc([N+](=O)[O-])cc3C1=O)CC2	i	i	i	i	i	/	/	/	/
CC(=O)Nc1ccc(NC(=O)C(C)OC(=O)CN(C)S(=O)(=O)c2ccc(Cl)cc2)cc1 (configuration not stated)	i	-6.1*	i	i	i	i	i	i	i
Cc1cc(C)cc(NC(=O)COC(=O)CCCNC(=O)c2ccc(Cl)cc2)c1	i	-9.7*	i	i	i	77%*	i	i	i
O=C1OCCC1Sc1nc2ccccc2c(=O)n1Cc1ccccc1 (configuration not stated)	i	-6.1*	i	i	i	i	i	i	i
SMILES	MrgX1 ag	MrgX1 antag	RGS4 pot	RGS4 inh	MrgX1 allo act	MrgX1 antag conf	HEK293 Ca flux	HEK293 Ca counter	HEK293 Ca cntr2
O=C(NNC(=O)c1cc(-c2cccnc2)nc2ccccc12)Nc1ccc(Cl)cc1	i	-13*	i	i	6.9*	i	i	i	i
O=C(/C=C/NNC(=O)c1ccc(Br)cc1)c1ccccc1	i	i	i	i	i	/	/	/	/
COc1cccc(NC(=O)Nc2ccc3c(c2)N(C)C(=O)CS3)c1	i	-7.3*	i	i	i	42%*	i	i	i
COc1ccc(-n2c(O)c(/C=N/NS(=O)(=O)c3cccc([N+](=O)[O-])c3)c3ccccc3c2=O)cc1OC	i	i	i	i	i	/	/	/	/
NC(=O)C1CCN(CC(=O)Nc2cccc(C(=O)Nc3cccc(C(F)(F)F)c3)c2)CC1	i	-7*	i	i	i	84%*	i	i	i
Cc1nc2nc(C)c(NS(=O)(=O)c3ccc(Cl)s3)c(=O)n2[nH]1	i	i	i	i	i	/	/	/	/
CCC(NS(=O)(=O)c1ccc2c(c1)Cc1cc(S(=O)(=O)NC(CC)C(=O)O)ccc1-2)C(=O)O (configuration not stated)	i	i	i	i	i	/	/	/	/
N#Cc1cc(-c2ccccc2)nnc1Sc1ccccc1	i	-4.9*	i	i	i	79%*	i	i	i
Cc1ccc(NC(=O)NCC2CC2(Cl)Cl)cc1 (configuration not stated)	i	i	i	i	i	/	/	/	/
O=C(NCCNc1ccc(Cl)cc1[N+](=O)[O-])c1cccnc1	i	i	i	i	i	/	/	/	/
Cc1cc(Br)ccc1NCc1ccccn1	i	-6*	i	i	i	i	i	i	i

Screens from PubChem.
